# Measurements as given in ChEMBL document CHEMBL1135836, “Cyclodextrin-derived host molecules as reversal agents for the neuromuscular blocker rocuronium bromide: synthesis and structure-activity relationships” (J Med Chem, 2002).
# Key:
# Type in all cases: functional
# Mus musculus [1] = species on record: Mus musculus; assay: In vitro reversal activity versus ~90% block by rocuronium in isolated mouse hemidiaphragm, expressed as % of maximum reversal at 7.2 uM conc.
# Cavia porcellus [2] = assay: In vivo reversal activity versus ~90% block by rocuronium in guinea pig
# In short: (§1)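 Male Dunkin-Hartley guinea pigs (600-900 g), anaesthetized ip with pentobarbitone 10 mg/kg plus urethane 1000 mg/kg, tracheotomized and ventilated. Continuous iv rocuronium infusion (~10 nmol kg-1 min-1) was raised to a steady 85-90% block. Increasing iv doses of agent were given cumulatively. ED50 = 50% recovery versus preblock twitch, by regression. Mean ± SEM of at least two experiments, or one.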
# Mus musculus [3] = species on record: Mus musculus; assay: In vitro reversal activity versus ~90% block by rocuronium in isolated mouse hemidiaphragm, expressed as effective conc.
# Cavia porcellus [4] = assay: In vivo reversal activity versus ~90% block by rocuronium in guinea pig, expressed as % of maximum reversal at 1.6 umol/kg conc.; in short: as §1
# Mus musculus [5] = species on record: Mus musculus; assay: In vitro reversal activity versus ~90% block by rocuronium in isolated mouse hemidiaphragm, expressed as % of maximum reversal at 18 uM conc.
# Cavia porcellus [6] = assay: In vivo reversal activity versus ~90% block by rocuronium in guinea pig, expressed as % of maximum reversal at 8 umol/kg conc.
# In short: (§2)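 Male Dunkin-Hartley guinea pigs (600-900 g) anaesthetized ip with pentobarbitone 10 mg/kg plus urethane 1000 mg/kg, tracheotomized and artificially ventilated. Continuous iv rocuronium bromide infusion (~10 nmol kg-1 min-1) raised until steady-state twitch block of 85-90%. Increasing single iv doses of reversal agent given by a separate catheter. Max reversal is peak twitch recovery versus preblock height at highest dose tested; means ± SEM, n ≥ 2 or single experiment.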
# Cavia porcellus [7] = assay: In vivo reversal activity versus ~90% block by rocuronium in guinea pig, expressed as % of maximum reversal at 2 umol/kg conc.; in short: as §2
# Mus musculus [8] = species on record: Mus musculus; assay: In vitro reversal activity versus ~90% block by rocuronium in isolated mouse hemidiaphragm, expressed as % of maximum reversal
# Cavia porcellus [9] = assay: In vivo reversal activity versus ~90% block by rocuronium in guinea pig, expressed as % of maximum reversal. at a conc. of 0.08 uM
# Cavia porcellus [10] = assay: In vivo reversal activity versus ~90% block by rocuronium in guinea pig, expressed as % of maximum reversal at 2.8 umol/kg conc.; in short: as §2
# Mus musculus [11] = species on record: Mus musculus; assay: In vitro reversal activity versus ~90% block by rocuronium in isolated mouse hemidiaphragm, expressed as % of maximum reversal at 180 uM conc.
# Mus musculus [12] = species on record: Mus musculus; assay: In vitro reversal activity versus ~90% block by rocuronium in isolated mouse hemidiaphragm, expressed as % of maximum reversal at 3.6 uM conc.
# Cavia porcellus [13] = assay: In vivo reversal activity versus ~90% block by rocuronium in guinea pig, expressed as % of maximum reversal at 1.2 umol/kg conc.; in short: as §1
# Cavia porcellus [14] = assay: In vivo reversal activity versus ~90% block by rocuronium in guinea pig, expressed as % of maximum reversal at 15 umol/kg conc.; in short: as §2
# Cavia porcellus [15] = assay: In vivo reversal activity versus ~90% block by rocuronium in guinea pig, expressed as % of maximum reversal at 16 umol/kg conc.; in short: as §2
# Mus musculus [16] = species on record: Mus musculus; assay: In vitro reversal activity versus ~90% block by rocuronium in isolated mouse hemidiaphragm, expressed as % of maximum reversal at 360 uM conc.
# Mus musculus [17] = species on record: Mus musculus; assay: In vitro reversal activity versus ~90% block by rocuronium in isolated mouse hemidiaphragm, expressed as % of maximum reversal at 9 uM conc.
# Cavia porcellus [18] = assay: In vivo reversal activity versus ~90% block by rocuronium in guinea pig, expressed as % of maximum reversal at 3.6 umol/kg conc.; in short: as §2
# Cavia porcellus [19] = assay: In vivo reversal activity versus ~90% block by rocuronium in guinea pig, expressed as % of maximum reversal at 31.8 umol/kg conc.; in short: as §2
Structure (SMILES),EC50 (Mus musculus [3]) [µM],Max reversal (Mus musculus [1]) [%],ED50 (Cavia porcellus [2]) [µmol/kg],also measured
CC(CSCC1O[C@@H]2O[C@@H]3C(CSCC(C)C(=O)[O-])O[C@H](O[C@@H]4C(CSCC(C)C(=O)[O-])O[C@H](O[C@@H]5C(CSCC(C)C(=O)[O-])O[C@H](O[C@@H]6C(CSCC(C)C(=O)[O-])O[C@H](O[C@@H]7C(CSCC(C)C(=O)[O-])O[C@H](O[C@@H]8C(CSCC(C)C(=O)[O-])O[C@H](O[C@@H]9C(CSCC(C)C(=O)[O-])O[C@H](O[C@H]1C(O)C2O)C(O)C9O)C(O)C8O)C(O)C7O)C(O)C6O)C(O)C5O)C(O)C4O)C(O)C3O)C(=O)[O-].[Na+].[Na+].[Na+].[Na+].[Na+].[Na+].[Na+].[Na+] (stereo partly drawn),9.5,–,0.73,Max reversal (Mus musculus [5]): 77.5%; Max reversal (Cavia porcellus [6]): 97.8%
OCCSCC1O[C@@H]2O[C@@H]3C(CSCCO)O[C@H](O[C@@H]4C(CSCCO)O[C@H](O[C@@H]5C(CSCCO)O[C@H](O[C@@H]6C(CSCCO)O[C@H](O[C@@H]7C(CSCCO)O[C@H](O[C@@H]8C(CSCCO)O[C@H](O[C@@H]9C(CSCCO)O[C@H](O[C@H]1C(O)C2O)C(O)C9O)C(O)C8O)C(O)C7O)C(O)C6O)C(O)C5O)C(O)C4O)C(O)C3O (stereo partly drawn),4,86.4,0.21,Max reversal (Cavia porcellus [7]): 95.8%
CN(C)C(=O)Oc1cccc([N+](C)(C)C)c1.[Br-] [NEOSTIGMINE BROMIDE],0.9,–,0.04,Max reversal (Mus musculus [8]): 74.4%; Max reversal (Cavia porcellus [9]): 65.3%
O=C([O-])c1ccc(SCC2O[C@@H]3O[C@@H]4C(CO)O[C@H](O[C@@H]5C(CO)O[C@H](O[C@@H]6C(CO)O[C@H](O[C@@H]7C(CO)O[C@H](O[C@@H]8C(CO)O[C@H](O[C@@H]9C(CO)O[C@H](O[C@@H]%10C(CO)O[C@H](O[C@H]2C(O)C3O)C(O)C%10O)C(O)C9O)C(O)C8O)C(O)C7O)C(O)C6O)C(O)C5O)C(O)C4O)cc1.[Na+] (stereo partly drawn),50.3,–,0.94,Max reversal (Cavia porcellus [6]): 102.4%; Max reversal (Mus musculus [11]): 94.7%
O=C([O-])CCc1cccc(SCC2O[C@@H]3O[C@@H]4C(CO)O[C@H](O[C@@H]5C(CO)O[C@H](O[C@@H]6C(CO)O[C@H](O[C@@H]7C(CO)O[C@H](O[C@@H]8C(CO)O[C@H](O[C@@H]9C(CO)O[C@H](O[C@@H]%10C(CO)O[C@H](O[C@H]2C(O)C3O)C(O)C%10O)C(O)C9O)C(O)C8O)C(O)C7O)C(O)C6O)C(O)C5O)C(O)C4O)c1.[Na+] (stereo partly drawn),> 18,–,12.6,Max reversal (Cavia porcellus [14]): 55.8%; Max reversal (Mus musculus [5]): 3.9%
O=C([O-])CCSCC1O[C@@H]2O[C@@H]3C(CSCCC(=O)[O-])O[C@H](O[C@@H]4C(CSCCC(=O)[O-])O[C@H](O[C@@H]5C(CSCCC(=O)[O-])O[C@H](O[C@@H]6C(CSCCC(=O)[O-])O[C@H](O[C@@H]7C(CSCCC(=O)[O-])O[C@H](O[C@H]1C(O)C2O)C(O)C7O)C(O)C6O)C(O)C5O)C(O)C4O)C(O)C3O.[Na+].[Na+].[Na+].[Na+].[Na+].[Na+] (stereo partly drawn),> 360,–,> 16,Max reversal (Cavia porcellus [15]): 3.2%; Max reversal (Mus musculus [16]): 0%
OCCCSCC1O[C@@H]2O[C@@H]3C(CSCCCO)O[C@H](O[C@@H]4C(CSCCCO)O[C@H](O[C@@H]5C(CSCCCO)O[C@H](O[C@@H]6C(CSCCCO)O[C@H](O[C@@H]7C(CSCCCO)O[C@H](O[C@@H]8C(CSCCCO)O[C@H](O[C@@H]9C(CSCCCO)O[C@H](O[C@H]1C(O)C2O)C(O)C9O)C(O)C8O)C(O)C7O)C(O)C6O)C(O)C5O)C(O)C4O)C(O)C3O (stereo partly drawn),4.1,–,0.52,Max reversal (Mus musculus [17]): 96.5%; Max reversal (Cavia porcellus [18]): 98.3%
O=C([O-])CCc1ccc(SCC2O[C@@H]3O[C@@H]4C(CO)O[C@H](O[C@@H]5C(CO)O[C@H](O[C@@H]6C(CO)O[C@H](O[C@@H]7C(CO)O[C@H](O[C@@H]8C(CO)O[C@H](O[C@@H]9C(CO)O[C@H](O[C@@H]%10C(CO)O[C@H](O[C@H]2C(O)C3O)C(O)C%10O)C(O)C9O)C(O)C8O)C(O)C7O)C(O)C6O)C(O)C5O)C(O)C4O)cc1.[Na+] (stereo partly drawn),32.8,–,3.33,Max reversal (Cavia porcellus [19]): 93.8%; Max reversal (Mus musculus [5]): 36.2%

# The remaining molecules from weak to strong by EC50 (Mus musculus [3]), led by results:
EC50 (Mus musculus [3]) [µM],Structure (SMILES),Max reversal (Mus musculus [1]) [%],ED50 (Cavia porcellus [2]) [µmol/kg],also measured
3,O=C([O-])CCc1ccc(SCC2O[C@@H]3O[C@@H]4C(CSc5ccc(CCC(=O)[O-])cc5)O[C@H](O[C@@H]5C(CSc6ccc(CCC(=O)[O-])cc6)O[C@H](O[C@@H]6C(CSc7ccc(CCC(=O)[O-])cc7)O[C@H](O[C@@H]7C(CSc8ccc(CCC(=O)[O-])cc8)O[C@H](O[C@@H]8C(CSc9ccc(CCC(=O)[O-])cc9)O[C@H](O[C@@H]9C(CSc%10ccc(CCC(=O)[O-])cc%10)O[C@H](O[C@@H]%10C(CSc%11ccc(CCC(=O)[O-])cc%11)O[C@H](O[C@H]2C(O)C3O)C(O)C%10O)C(O)C9O)C(O)C8O)C(O)C7O)C(O)C6O)C(O)C5O)C(O)C4O)cc1.[Na+].[Na+].[Na+].[Na+].[Na+].[Na+].[Na+].[Na+] (stereo partly drawn),95.4,1.01,Max reversal (Cavia porcellus [10]): 94.3%
1.7,O=C([O-])Cc1cccc(SCC2O[C@@H]3O[C@@H]4C(CSc5cccc(CC(=O)[O-])c5)O[C@H](O[C@@H]5C(CSc6cccc(CC(=O)[O-])c6)O[C@H](O[C@@H]6C(CSc7cccc(CC(=O)[O-])c7)O[C@H](O[C@@H]7C(CSc8cccc(CC(=O)[O-])c8)O[C@H](O[C@@H]8C(CSc9cccc(CC(=O)[O-])c9)O[C@H](O[C@@H]9C(CSc%10cccc(CC(=O)[O-])c%10)O[C@H](O[C@@H]%10C(CSc%11cccc(CC(=O)[O-])c%11)O[C@H](O[C@H]2C(O)C3O)C(O)C%10O)C(O)C9O)C(O)C8O)C(O)C7O)C(O)C6O)C(O)C5O)C(O)C4O)c1.[Na+].[Na+].[Na+].[Na+].[Na+].[Na+].[Na+].[Na+] (stereo partly drawn),99.1,0.53,Max reversal (Cavia porcellus [7]): 104.6%
0.6,OC1C(O)[C@@H]2O[C@H]3OC(CSCCCc4nn[n-]n4)[C@@H](O[C@H]4OC(CSCCCc5nn[n-]n5)[C@@H](O[C@H]5OC(CSCCCc6nn[n-]n6)[C@@H](O[C@H]6OC(CSCCCc7nn[n-]n7)[C@@H](O[C@H]7OC(CSCCCc8nn[n-]n8)[C@@H](O[C@H]8OC(CSCCCc9nn[n-]n9)[C@@H](O[C@H]9OC(CSCCCc%10nn[n-]n%10)[C@@H](O[C@H]1OC2CSCCCc1nn[n-]n1)C(O)C9O)C(O)C8O)C(O)C7O)C(O)C6O)C(O)C5O)C(O)C4O)C(O)C3O.[Na+].[Na+].[Na+].[Na+].[Na+].[Na+].[Na+].[Na+] (stereo partly drawn),–,0.22,Max reversal (Mus musculus [12]): 89.9%; Max reversal (Cavia porcellus [13]): 109%
0.1,O=C([O-])c1ccccc1C(=O)NCCCSCC1O[C@@H]2O[C@@H]3C(CSCCCNC(=O)c4ccccc4C(=O)[O-])O[C@H](O[C@@H]4C(CSCCCNC(=O)c5ccccc5C(=O)[O-])O[C@H](O[C@@H]5C(CSCCCNC(=O)c6ccccc6C(=O)[O-])O[C@H](O[C@@H]6C(CSCCCNC(=O)c7ccccc7C(=O)[O-])O[C@H](O[C@@H]7C(CSCCCNC(=O)c8ccccc8C(=O)[O-])O[C@H](O[C@@H]8C(CSCCCNC(=O)c9ccccc9C(=O)[O-])O[C@H](O[C@@H]9C(CSCCCNC(=O)c%10ccccc%10C(=O)[O-])O[C@H](O[C@H]1C(O)C2O)C(O)C9O)C(O)C8O)C(O)C7O)C(O)C6O)C(O)C5O)C(O)C4O)C(O)C3O.[Na+].[Na+].[Na+].[Na+].[Na+].[Na+].[Na+].[Na+] (stereo partly drawn),90.7,0.27,Max reversal (Cavia porcellus [4]): 83%
